According to ChEMBL document CHEMBL3526053, “Species-dependent uptake of glycylsarcosine but not oseltamivir in Pichia pastoris expressing the rat, mouse, and human intestinal peptide transporter PEPT1” (Drug Metab Dispos, 2012):

Legend:
[1] = molecular target: T1, Solute carrier family 15 member 1 (Homo sapiens, UniProt P46059); experiment: Drug uptake in Pichia pastoris GS115 expressing human recombinant PEPT1 at 0 degC measured immediately after drug addition by dual-channel liquid scintillation counting analysis; type: ADME
T1 sequence (P46059 whole entry): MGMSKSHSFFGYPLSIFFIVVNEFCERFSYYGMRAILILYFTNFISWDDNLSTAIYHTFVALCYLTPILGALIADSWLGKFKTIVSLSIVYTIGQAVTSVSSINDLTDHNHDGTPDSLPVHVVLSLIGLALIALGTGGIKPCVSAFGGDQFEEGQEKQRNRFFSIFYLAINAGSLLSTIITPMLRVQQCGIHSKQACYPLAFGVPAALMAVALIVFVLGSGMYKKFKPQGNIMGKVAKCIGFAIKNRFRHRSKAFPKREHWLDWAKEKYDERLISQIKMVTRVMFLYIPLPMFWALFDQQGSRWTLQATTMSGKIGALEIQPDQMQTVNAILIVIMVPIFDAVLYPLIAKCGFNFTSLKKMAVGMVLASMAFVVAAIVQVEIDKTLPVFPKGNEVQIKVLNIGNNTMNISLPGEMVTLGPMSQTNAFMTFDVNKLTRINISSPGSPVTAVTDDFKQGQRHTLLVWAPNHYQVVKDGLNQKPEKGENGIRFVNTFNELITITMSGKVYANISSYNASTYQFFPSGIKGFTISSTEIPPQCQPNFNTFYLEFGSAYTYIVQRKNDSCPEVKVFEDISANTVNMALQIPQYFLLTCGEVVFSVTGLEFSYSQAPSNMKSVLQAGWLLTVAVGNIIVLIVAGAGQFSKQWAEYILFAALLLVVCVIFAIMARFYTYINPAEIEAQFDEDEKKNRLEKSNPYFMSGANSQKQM
In short: (§1)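 Nonspecific binding of 5.0 µM [14C]oseltamivir is measured at 0°C in pH 6.5 phosphate buffer. The incubation is quenched immediately after adding the drug to the methanol-induced yeast suspension. Bound radioactivity is counted by liquid scintillation and expressed as pmol/OD600. Mean ± SE (n=6).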

[2] = molecular target: T2, Solute carrier family 15 member 1 (Mus musculus, UniProt Q9JIP7); experiment: Inhibition of mouse recombinant PEPT1 expressed in Pichia pastoris GS115 assessed as [3H]GlySar uptake after 30s by dual-channel liquid scintillation counting analysis
T2 sequence (Q9JIP7 whole entry): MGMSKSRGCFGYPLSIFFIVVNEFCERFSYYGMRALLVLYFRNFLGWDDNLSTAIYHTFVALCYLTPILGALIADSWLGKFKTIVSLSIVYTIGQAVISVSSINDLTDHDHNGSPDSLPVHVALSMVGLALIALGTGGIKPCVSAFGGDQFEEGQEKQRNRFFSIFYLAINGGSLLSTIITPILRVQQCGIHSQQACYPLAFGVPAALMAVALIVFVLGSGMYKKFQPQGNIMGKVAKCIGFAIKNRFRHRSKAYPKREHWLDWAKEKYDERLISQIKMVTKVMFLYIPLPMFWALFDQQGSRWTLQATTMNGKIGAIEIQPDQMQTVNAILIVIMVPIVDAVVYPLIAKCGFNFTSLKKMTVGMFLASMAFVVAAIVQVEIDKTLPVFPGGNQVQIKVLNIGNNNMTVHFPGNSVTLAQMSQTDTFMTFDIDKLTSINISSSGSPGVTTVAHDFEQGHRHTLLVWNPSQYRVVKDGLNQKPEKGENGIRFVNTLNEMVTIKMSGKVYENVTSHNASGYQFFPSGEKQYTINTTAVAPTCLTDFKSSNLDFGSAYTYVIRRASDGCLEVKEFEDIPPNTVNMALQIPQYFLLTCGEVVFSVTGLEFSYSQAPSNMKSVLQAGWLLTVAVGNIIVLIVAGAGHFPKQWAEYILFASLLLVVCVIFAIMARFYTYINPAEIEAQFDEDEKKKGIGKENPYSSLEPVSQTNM

Komagataella pastoris [3] = experiment: Stability in Pichia pastoris GS115 expressing rat recombinant PEPT1 at 5 uM measured for up to 30 mins by HPLC analysis; type: ADME, organism-based; details: 0.5 h
In short: (§2)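 [14C]oseltamivir 5.0 µM with [14C]PEG200 5.0 µM internal standard was incubated with induced GS115 cells (vector, human, mouse or rat PEPT1) at 24°C, pH 6.5, for up to 30 min. Reactions were quenched with 20% trichloroacetic acid and centrifuged at 4°C. Supernate was analysed by HPLC with radiochemical detection; retention 14.9 min for oseltamivir, 3.6 min for PEG200. n=6.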

[4] = molecular target: T2, Solute carrier family 15 member 1; experiment: Drug uptake in Pichia pastoris GS115 expressing mouse recombinant PEPT1 at 0 degC measured immediately after drug addition by dual-channel liquid scintillation counting analysis; type: ADME; in short: as §1
Komagataella pastoris [5] = experiment: Stability in Pichia pastoris GS115 expressing human recombinant PEPT1 at 5 uM measured for up to 30 mins by HPLC analysis; type: ADME, organism-based; details: 0.5 h; in short: as §2
[6] = molecular target: T3, Solute carrier family 15 member 1 (Rattus norvegicus, UniProt P51574); experiment: Drug uptake in Pichia pastoris GS115 expressing rat recombinant PEPT1 at 0 degC measured immediately after drug addition by dual-channel liquid scintillation counting analysis; type: ADME; in short: as §1
T3 sequence (P51574 whole entry): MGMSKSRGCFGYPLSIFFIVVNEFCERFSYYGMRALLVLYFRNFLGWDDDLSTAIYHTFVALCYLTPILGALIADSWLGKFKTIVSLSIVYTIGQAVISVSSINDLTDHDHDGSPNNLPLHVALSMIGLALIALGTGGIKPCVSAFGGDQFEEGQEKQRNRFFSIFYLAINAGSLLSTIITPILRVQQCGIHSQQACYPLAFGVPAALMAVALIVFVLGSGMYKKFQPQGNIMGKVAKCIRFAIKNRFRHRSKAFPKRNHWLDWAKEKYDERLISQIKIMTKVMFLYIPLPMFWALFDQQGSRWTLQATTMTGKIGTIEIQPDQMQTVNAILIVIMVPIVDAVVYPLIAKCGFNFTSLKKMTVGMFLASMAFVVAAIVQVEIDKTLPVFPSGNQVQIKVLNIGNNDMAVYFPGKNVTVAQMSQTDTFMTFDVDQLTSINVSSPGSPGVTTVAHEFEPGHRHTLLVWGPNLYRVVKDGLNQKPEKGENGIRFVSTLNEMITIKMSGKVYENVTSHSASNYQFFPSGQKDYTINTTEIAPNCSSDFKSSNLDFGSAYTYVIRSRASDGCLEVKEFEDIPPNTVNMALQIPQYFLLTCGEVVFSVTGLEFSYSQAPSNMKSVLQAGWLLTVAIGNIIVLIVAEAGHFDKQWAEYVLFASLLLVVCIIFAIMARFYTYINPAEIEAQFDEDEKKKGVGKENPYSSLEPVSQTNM

[7] = molecular target: T3, Solute carrier family 15 member 1; experiment: Inhibition of rat recombinant PEPT1 expressed in Pichia pastoris GS115 assessed as [3H]GlySar uptake after 30s by dual-channel liquid scintillation counting analysis
Komagataella pastoris [8] = experiment: Stability in Pichia pastoris GS115 expressing mouse recombinant PEPT1 at 5 uM measured for up to 30 mins by HPLC analysis; type: ADME, organism-based; details: 0.5 h; in short: as §2
[9] = molecular target: T1, Solute carrier family 15 member 1; experiment: Inhibition of human recombinant PEPT1 expressed in Pichia pastoris GS115 assessed as [3H]GlySar uptake after 30s by dual-channel liquid scintillation counting analysis
[10] = Protein binding in human at 50 to 500 mg, po bid; details: plasma
Komagataella pastoris [11] = experiment: Stability in Pichia pastoris GS115 at 5 uM measured for up to 30 mins by HPLC analysis; type: ADME, organism-based; details: 0.5 h; in short: as §2

Q: With `CCOC(=O)C1=C[C@@H](OC(CC)CC)[C@H](NC(C)=O)[C@@H](N)C1.O=P(O)(O)O` [OSELTAMIVIR PHOSPHATE] as the compound, how does the Drug uptake [1] read?
A: 0.2 pmol/OD

Q: And the IC50 [2]?
A: 10.7 mM

Q: And the Stability (Komagataella pastoris [3])?
A: Stable

Q: And the Drug uptake [4]?
A: 0.2 pmol/OD

Q: What about the Stability (Komagataella pastoris [5]) of the same compound?
A: Stable

Q: And the Drug uptake [6]?
A: 0.2 pmol/OD

Q: And the IC50 [7]?
A: 18.3 mM

Q: And the Stability (Komagataella pastoris [8])?
A: Stable

Q: What about the IC50 [9] of the same compound?
A: 27.4 mM

Q: What about the fraction unbound [10] of the same compound?
A: 0.58

Q: And the Stability (Komagataella pastoris [11])?
A: Stable
